For two molecules, Vdss, bioavailability and Kp results are on record in ChEMBL document CHEMBL1158591, “Discovery of 2-chloro-N-((4,4-difluoro-1-hydroxycyclohexyl)methyl)-5-(5-fluoropyrimidin-2-yl)benzamide as a potent and CNS penetrable P2X7 receptor antagonist” (Bioorg Med Chem Lett, 2010).

What all share (assay type): ADME, organism-based
The test system of one series is Rattus norvegicus. The series is described as follows: Volume of distribution at steady state in Sprague-Dawley rat at 1 mg/kg, iv and po. Details: dose 1 mg/kg. The following applies: in vivo. A digest of the protocol: (§1)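 Male Sprague Dawley rats, IV/PO crossover pharmacokinetics, dosed at 1 mpk by each route.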
Series [1] in a line: Oral bioavailability in Sprague-Dawley rat at 1 mg/kg, po. The conditions noted are these: in vivo. A digest of the protocol:
as §1

The nature of series [2]: Ratio of drug level in brain to plasma in iv dosed Sprague-Dawley rat. The conditions noted are these: brain and plasma. A digest of the protocol:
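Male Sprague Dawley rats given a steady-state IV infusion. Ratio is compound concentration in brain over that in plasma.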

Broadly, the bioavailability is the share of a dose that reaches the circulation, judged against a reference dose that is usually intravenous. For orientation: Kp means tissue or fluid exposure divided by exposure in the circulation.

Consider `O=C(NCC1(O)CCC(F)(F)CC1)c1cc(-c2ncc(F)cn2)ccc1Cl`, for which the Vdss in the series on Rattus norvegicus came out at 1.3 L/kg. The same molecule showed a bioavailability in series [1] of 84%. Also, the Kp in series [2] was found to be 1.3.
In the case of `O=C(NCC1(O)CCCCCC1)c1cc(-c2ncc(F)cn2)ccc1Cl`, the Vdss in the series on Rattus norvegicus was 0.9 L/kg. Also, the bioavailability in series [1] was 35%. The Kp in series [2] worked out at 0.7.
